# Sampled rows, rich in hits. Any-hit rate of the full collection: about 2.2%.
# 697 NFkB inh – lowers PMA/ionomycin-induced NF-kB signal in 697 B cells; 697 B-cell NF-kB luciferase reporter, 16 h; inhibition, % at 4 µM; 0.33% of 330,000 active; in the data active means inhibition above about 35%
# miR-122 sensor – inhibitors of miR-122 in Huh7 cells; Huh7 miR-122 Renilla luciferase sensor, 48 h; neutral wells = 0, positive control = 100; activation (reporter increase), % at 12.5 µM; 0.3% of 340,000 active; AID 602342;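 active means mean replicate activation score at least 90 and every replicate individually at or above 90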;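 further: higher luciferase means less miR-122 activity so hits act as miR-122 inhibitors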
# NR2E3 ag-1 – agonists of human nuclear receptor NR2E3; GST-NR2E3/biotin-RetCOR TR-FRET, 1536-well; inhibition of corepressor binding, % at 4.78 µM; 0.12% of 320,000 active; AID 2300;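 active means percent inhibition above the cutoff of mean plus 3 SD of all tested compounds, set per screening campaign, cut at about 20% in these data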;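 further: 0% = DMSO wells and 100% = biotin wells as full block of FRET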
#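 Test system – NR2E3–RetCOR corepressor complex · Quantity – NR2E3 fusion 1.35 nM · Buffer or medium – Tris pH 7.5 · Incubation – Compound–protein incubation for 5 h at 4 °C · Technique – TR-FRET, Eu(K)-anti-GST donor, streptavidin-D2 acceptor, ex 340, em 617/671 nm · Evaluation – percent inhibition of 671/617 nm emission ratio versus biotin and DMSO controls · Plate – 1536-well format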
# NR2E3 ag-2 – agonists of human NR2E3 nuclear receptor; inhibition of corepressor binding, % at 3.98 µM; AID 602229; CHO-S Gal4-NCOR/VP16-NR2E3 two-hybrid, luciferase; 0.35% of 360,000 active; Q9Y5X4;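 active means inhibition above the mean of all tested compounds plus 3 SD, cut at about 70% in these data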;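 further: 0% = DMSO with NR2E3 transfected cells and 100% = cells lacking NR2E3 construct; higher means lower luciferase signal from less NR2E3 corepressor binding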
# FGF22 binding – FGF22 (human) thermal shift binding; Q9HCT0; recombinant FGF22 thermal shift, SYPRO orange fluorescence; percent of sucrose octasulfate shift, DMSO zero; 1.5% of 340,000 active; activity (Tm shift, normalised), % at 9.99 µM;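 active means mean Tm shift, scaled 0 neutral to 100 positive control, at about 1.3% or above, every replicate too, limit read from the data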
# Target sequence (Q9HCT0 whole entry, looked up): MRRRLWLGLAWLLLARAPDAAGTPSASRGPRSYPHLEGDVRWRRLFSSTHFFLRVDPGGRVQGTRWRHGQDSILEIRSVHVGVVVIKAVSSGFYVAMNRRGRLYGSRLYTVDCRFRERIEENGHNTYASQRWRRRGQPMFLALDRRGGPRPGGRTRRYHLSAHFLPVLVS
# Jurkat NFkB inh – lowers PMA/ionomycin-induced NF-kB signal in Jurkat cells; PMA/ionomycin-induced NF-kB luciferase reporter, luminescence; 0.53% of 330,000 active; inhibition, % at 4 µM; in the data active means inhibition above about 50%
# Jurkat NFkB conf – lowers PMA/ionomycin-induced NF-kB signal in Jurkat cells | inhibition, % at 4 µM | Jurkat NF-kB luciferase, 16 h | shares compounds with Jurkat NFkB inh | AID 435020 | 27% of 2,700 active;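 active means inhibition reaching about 45% at 4 µM in either replicate, limit read from the data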;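 further: plate controls were PMA/ionomycin stimulated DMSO wells for no effect and unstimulated DMSO wells for full effect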
# Numbers without * were called inactive; x = no result given; [ ] = dose if it differs, or a comment.
SMILES,697 NFkB inh,miR-122 sensor,NR2E3 ag-1,NR2E3 ag-2,FGF22 binding,Jurkat NFkB inh,Jurkat NFkB conf
O=C(Nc1nc(-c2ccccc2)cs1)c1ccc(N2CCOCC2)c([N+](=O)[O-])c1,12,-11,-1,67,x,52*,57*
Cn1cc(/C=N/n2cnc3scc(-c4ccccc4)c3c2=O)c2ccccc21,-20,-4,2,-17,x,63*,25
C[C@H]1CN([C@@H](C)CO)C(=O)Cc2cc(NS(=O)(=O)c3cn(C)cn3)ccc2O[C@@H]1CN(C)S(C)(=O)=O,x,2[16.7 µM],x,x,0,x,x
CC(=O)Nc1ccc(S(=O)(=O)N2CCCc3ccccc32)cc1,-48,12,2,-40,x,63*,34
CCOc1ccc2nc(NC(=O)Nc3cccs3)sc2c1,-169,4,1,-150,0,-167,-128
Cc1noc(C)c1COc1ccc(C(=O)NNC(=O)c2ccccc2)cc1,-33,18,-3,-64,1,63*,30
O=Cc1ccc(OCC(=O)NC(=O)NC2CCCCC2)cc1,11,3,0,-45,x,1,x
O=C(C[C@H]1CC[C@H](NC(=O)Nc2ccc(F)cc2)[C@@H](CO)O1)NCc1ccccn1,x,x,x,x,0,x,x
CCOc1ccc(Br)cc1/C(C)=N\NC1=NCCN1,-28,-1,-4,8,x,70*,26
CCC(=NCCc1c(C)[nH]c2ccc(OC(F)(F)F)cc12)C1=C(O)CC(c2ccccc2)CC1=O (stereo not given),-28,x,-1,4,0,67*,16
CCN(CC)S(=O)(=O)c1ccc(N/N=C/c2ccc(O)cc2O)nc1,-66,x,-3,-10,x,51*,14
CCOC(=O)c1ccc(N2CCOCC2)c(NC(=O)c2c(-c3ccccc3)noc2C)c1,-17,43,1,-32,0,64*,13
CCCCc1ccc(N/C(N)=N/c2nc(C)cc(C)n2)cc1,-40,2,0,44,0,75*,30
COCCNC(=O)C1CCCN(S(=O)(=O)c2c(C)noc2/C=C/c2cccs2)C1 (stereo not given),4,x,1,14,0,10,x
C[C@@H]1CN([C@@H](C)CO)S(=O)(=O)c2ccc(C#CC(C)(C)O)cc2O[C@H]1CN(C)Cc1ccncc1,x,11[16.7 µM],x,x,0,x,x
Cc1ccc(NC(=S)/N=C(\N)Nc2nc(C)c3cc(C)ccc3n2)c(C)c1,18,7,5,37,0,3,x
O=C(CN1CCOCC1)NCC[C@@H]1CC[C@@H](NC(=O)Nc2ccccc2)[C@@H](CO)O1,x,x,x,x,0,x,x
Cc1noc(C)c1S(=O)(=O)Nc1ccc2c(c1)C(=O)N([C@@H](C)CO)C[C@H](C)[C@H](CN(C)C(=O)Nc1ccccc1)OCCCC[C@H](C)O2,x,7[16.7 µM],x,x,0,x,x
C[C@H]1CN([C@@H](C)CO)C(=O)c2cc(C#CC3(O)CCCC3)cnc2O[C@H]1CN(C)S(C)(=O)=O,x,-2[16.7 µM],x,x,0,x,x
COc1ccc2oc(C(=O)N3CCN(C(c4ccccc4)c4ccccc4)CC3)c(C)c2c1,-46,-5,-1,14,0,-2,x
O=C(OCc1cc([N+](=O)[O-])cc2c1OCOC2)c1cccnc1SC(F)F,-3,x,x,1,0,0,x
Cc1noc(C)c1NC(=O)N(C)C[C@@H]1Oc2c(NS(=O)(=O)c3ccc(F)cc3)cccc2C(=O)N([C@@H](C)CO)C[C@@H]1C,x,-1[16.7 µM],x,x,0,x,x
CC1=C(C(=O)Nc2ccccc2F)C(c2ccsc2)C2=C(CC(C)(C)CC2=O)N1 (stereo not given),13,x,3,-9,0,-7,x
O=C(Nc1cc(S(=O)(=O)N2CCOCC2)ccc1O)c1ccc(NS(=O)(=O)c2ccc(Cl)s2)cc1,20,x,1,18,0,14,x
CCN(CC)c1ccc(/C=N/Nc2nc(C)cc(=O)[nH]2)c(O)c1,-22,-25,-6,-33,0,59*,-4
CCCC1(C(=O)OCC)NC(c2ccc(O)cc2)C2C(=O)N(c3ccc4c(c3)OCCO4)C(=O)C21 (stereo not given),13,4,0,4,0,9,x
Cc1ccc(CCC(=O)Nc2ncc(Cc3cccc(Cl)c3Cl)s2)o1,-140,25,1,16,0,72*,0
c1ccc(CSc2ccc(-c3ccccn3)nn2)cc1,-187,-2,0,-157,0,-160,-87
CCCNC(=O)Cc1ccc(N2C(=O)CSC2c2ccccc2)cc1 (stereo not given),x,x,x,x,0,x,x
O=C(O)CCCN1C(=O)c2ccc(Oc3cccc([N+](=O)[O-])c3)cc2C1=O,7,-1,5,-5,0,-14,x
